Hits are enriched below; roughly 3.3% of the tested compounds scored in any of these assays.
FGF22 binding – shifts melting point of recombinant human FGF22 | recombinant FGF22 thermal shift, SYPRO orange fluorescence; percent of sucrose octasulfate shift, DMSO zero | activity (Tm shift, normalised), % at 9.99 µM | 340,000 tested, 1.5% active | Q9HCT0 | AID 651658;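 active means mean Tm shift, scaled 0 neutral to 100 positive control, at about 1.3% or above, every replicate too, limit read from the data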
Target sequence (Q9HCT0 whole entry, looked up): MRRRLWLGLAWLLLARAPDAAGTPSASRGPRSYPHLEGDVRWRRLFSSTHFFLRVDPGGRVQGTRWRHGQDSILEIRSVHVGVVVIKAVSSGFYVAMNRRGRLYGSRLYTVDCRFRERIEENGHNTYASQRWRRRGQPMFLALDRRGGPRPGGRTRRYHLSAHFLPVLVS
XiGFP reactiv – activators of X-chromosome reactivation in mouse fibroblasts | XiGFP mouse fibroblasts, % GFP-positive cells imaging, 3 d; cells co-treated with 5-aza-dC sensitizer; scaled so ellipticine positive control = 100% | activation, % at 7.58 µM | 360,000 tested, 0.055% active;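 active means mean normalized replicate activation at least 10% and every replicate at or above 10%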
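Schedule: 3 d treatment, 15 min room-temperature fixation; system: 68-5-11 XiGFP fibroblast line; buffer or medium: DMEM plus 5-aza-dC sensitizer; control set: ellipticine 6 µM positive control; compound: one concentration, pinned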
PglD DTNB – blocks C. jejuni PglD acetyltransferase activity; purified PglD enzyme, DTNB colorimetric CoA detection; inhibition, % at 12.5 µM; 360,000 tested, 0.098% active; AID 602405; in the data active means inhibition above about 16%, passing the limit was not always enough
DENV2 CPE rescue – inhibitors of DENV2 cytopathic effect | DENV2-infected cells, cytopathic effect rescue, plate reader | 350,000 tested, 1.7% active | CPE inhibition, % at 9.99 µM; in the data active means CPE inhibition above about 20%, passing the limit was not always enough; tested in BHK-21 cells
Statin myotox sup – suppression of simvastatin myotoxicity. 330,000 tested, 0.78% active. C2C12 myotubes + simvastatin, ATP luminescence, 48 h; scaled: DMSO 0, geranylgeraniol control 100. rescue of ATP level, % at 7.49 µM;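 active means mean ATP rescue above about 67%, or every replicate alone reaching that limit, limit read from the data, passing the limit was not always enough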;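 further: myotubes were challenged with 10 µM simvastatin during compound exposure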
E-selectin induc – E-selectin induction on HUVECs. HUVEC E-selectin immunofluorescence imaging; normalized: neutral wells 0, TNF-alpha wells 100. activation, % at 7.58 µM. 260,000 tested, 0.37% active. AID 686992;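 active means mean E-selectin-positive cell signal at least 10% of the positive control, reached in at least 60% of replicates, without over 20% cell loss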
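Test system – human umbilical vein endothelial cells (HUVEC), E-selectin induction · Input – 3,000 HUVEC seeded per well · Buffer or medium – EGM-2, gelatin · Compound dosing – single-point compound dose · Detection – immunofluorescence imaging · Measure – percent E-selectin-positive cells · Controls – TNF-alpha high, DMSO low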
Hits are given with their value; i = inactive; ? = inconclusive; nt = not tested or not shown.

SMILES	FGF22 binding	XiGFP reactiv	PglD DTNB	DENV2 CPE rescue	Statin myotox sup	E-selectin induc
C[C@H](CO)N1C[C@H](C)[C@H](CN(C)C(=O)Nc2ccnc(N3CCOCC3)c2)OCc2cn(nn2)CCCC1=O	i	i	i	i	i	i
CCCNC(=O)N1CC2(C1)[C@H](c1ccccc1)[C@@H](CO)N2CC1CCOCC1	i	i	nt	23.7	nt	i
COc1ccc(C[C@H]2CCc3cnnn3COC[C@H](C(C)C)NC2=O)cc1	nt	i	nt	nt	nt	i
CC(C)NC(=O)Nc1ccc2c(c1)C(=O)N([C@@H](C)CO)C[C@@H](C)[C@H](CN(C)CC1CCCCC1)OCCCC[C@H](C)O2	i	i	i	?	nt	i
C[C@@H]1CCCCO[C@@H](CN(C)C(=O)C2CCCCC2)[C@H](C)CN([C@H](C)CO)C(=O)c2cc(NC(=O)c3ccncc3)ccc2O1	i	i	i	136.0	i	i
Cc1ccc(NC(=S)N(Cc2cccc(Br)c2)CC2CCC(C(=O)O)CC2)cc1 (stereo not given)	8.2	i	i	i	i	nt
C[C@@H]1CN([C@@H](C)CO)C(=O)c2cc(NS(=O)(=O)c3cn(C)cn3)ccc2O[C@@H]1CN(C)S(C)(=O)=O	i	i	i	i	i	i
N/C(=N\OC(=O)C1CCCCC1)c1ccncc1	43	i	nt	i	nt	nt
O=C(NC[C@H]1[C@@H](c2ccccc2)[C@@H](CO)N1Cc1ccccn1)NC1CCCC1	nt	i	nt	i	nt	i
C=CCN1C(=O)c2ccccc2NC1c1ccc(Br)s1 (stereo not given)	i	i	i	i	i	nt
Cc1cccc(-c2ccc([C@@H]3[C@H](CO)N4CCCCN(S(=O)(=O)c5cccc(C)c5)C[C@@H]34)cc2)c1	i	i	i	23	nt	i
O=C(O)CC(NC(=O)OCc1ccccc1)c1ccccc1 (stereo not given)	nt	nt	i	nt	93	nt
COc1cc(Nc2ccn3nccc3n2)cc(OC)c1OC	i	i	i	23	i	i
O=C(O)c1ccccc1/C=N/Nc1ccc(S(=O)(=O)N2CCOCC2)cc1[N+](=O)[O-]	i	i	nt	i	nt	nt
Cc1nnc(SCC(=O)Nc2ccccc2F)n1Cc1ccco1	i	i	i	64.4	i	nt
CNC(=O)C[C@@H]1CC[C@H]2[C@H](COc3ccc(NC(=O)C(C)C)cc3C(=O)N2C)O1	i	i	i	i	i	i
CN(C)C(=O)C[C@H]1CC[C@@H]2[C@H](COC[C@H](O)CN2CC2CCCC2)O1	i	i	i	i	i	i
Cc1ccc(C)c(NS(=O)(=O)c2cc(C(=O)NCc3ccncc3)ccc2C)c1	i	i	i	98	i	i
COCC(=O)N1CC(=O)N2[C@H](CO)[C@H](c3ccc(C#Cc4cccc(OC)c4)cc3)[C@H]2C1	nt	i	nt	i	nt	i
Cc1cc(/C=N/NC(=O)c2ccsc2)c(C)n1-c1cnccn1	43.7	i	nt	i	nt	nt
Cn1ccnc1C(O)c1cccc(OCc2ccccc2)c1 (stereo not given)	i	i	i	i	i	nt
C#CCCCCCCCCC(=O)NCCCC	43.3	i	nt	i	i	i
CCN1[C@@H]2Cn3c(ccc(C4=CCCC4)c3=O)[C@H]1[C@@H](C(=O)NC1CCCC1)[C@@H]2CO	i	i	i	i	i	i
COC(=O)C1=C(C)N(Cc2ccc(C(F)(F)F)cc2)C(=NCc2ccccc2)NC1c1cccc(F)c1 (stereo not given)	43.9	i	nt	i	nt	i
C[C@@H](NC(=O)C[C@H]1C[C@H]2c3cc(NS(C)(=O)=O)ccc3O[C@H]2[C@@H](CO)O1)c1ccccc1	i	i	i	i	i	i
SMILES	FGF22 binding	XiGFP reactiv	PglD DTNB	DENV2 CPE rescue	Statin myotox sup	E-selectin induc
CCN(c1ccccc1)S(=O)(=O)c1ccc(C(=O)N2CCOCC2)cc1	i	i	i	i	i	i
Cc1nnc(SCC(=O)N(C2CCCCC2)C2CCS(=O)(=O)C2)n1N (stereo not given)	i	i	i	35	i	nt
COc1ccc(NC(=O)CC2C(=O)NCCN2C(=O)c2ccc(Cl)cc2)cc1 (stereo not given)	i	i	i	i	100.6	i
Cc1ccc(-n2c(CSc3nc(C)cc(C)n3)n[nH]c2=S)cc1	i	i	nt	i	nt	nt
Cn1c(SCC(=O)Nc2ccc(F)cc2)nnc1-c1cccnc1	i	i	i	21.9	i	i
CC(=O)NC(c1cccs1)c1cc([N+](=O)[O-])c2cccnc2c1O (stereo not given)	i	i	nt	86.7	nt	nt
COC(=O)NNC(=O)COc1ccc(Cl)cc1	i	nt	i	i	94	nt
CCC(=O)N1CC(=O)N2[C@H](CO)[C@H](c3ccc(C#Cc4cccc(F)c4)cc3)[C@@H]2C1	nt	i	nt	i	nt	i
COc1ccc(C[C@H]2CCn3nncc3COC[C@@H](c3ccccc3)NC2=O)cc1	nt	i	nt	nt	nt	nt
COc1ccccc1-c1cncc(NC(C)=O)n1	i	i	i	27	i	i
O=C(Cc1cccc(NC(=O)C2CCCN(C(=O)C3CCC3)C2)c1)Nc1ccc(C(=O)N2CCOCC2)cc1 (stereo not given)	i	i	i	32	i	i
Clc1ccc(-c2nnc(C3CCCCC3)o2)cc1	nt	nt	i	nt	123.3	nt
NC1=NC(=O)/C(=C\c2cccnc2)S1	i	i	nt	i	nt	i

Screening data as filed in PubChem.
